Data: publication PMC8526403 (ACS chemical biology, 2021)
Entries after “also recorded” stand apart in the source; their conditions may differ.

Key:
3-OST-4 [1] = target: T1, 3-OST-4 (Homo sapiens, UniProt Q9Y661); experiment: Reactivity of 12-mers and HS to 3-OST-4 modification; type: biochemical; details: 12-mer substrates compared to HS polysaccharide
T1 sequence (Q9Y661 163-456): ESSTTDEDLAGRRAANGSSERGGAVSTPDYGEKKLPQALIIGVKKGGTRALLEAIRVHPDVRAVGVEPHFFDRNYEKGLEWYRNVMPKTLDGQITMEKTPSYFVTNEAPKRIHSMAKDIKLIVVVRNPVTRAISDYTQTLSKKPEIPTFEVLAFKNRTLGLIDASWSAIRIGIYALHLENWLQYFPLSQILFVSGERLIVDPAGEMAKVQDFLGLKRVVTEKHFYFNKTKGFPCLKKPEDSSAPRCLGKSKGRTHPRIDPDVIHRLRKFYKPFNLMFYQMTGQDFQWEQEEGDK
Summary of the method: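 Each 12-mer (10 μg) was incubated with 3-OST-4 (5 μL of 0.8 mg mL−1 stock) in 100 μL of 50 mM Tris-HCl, pH 7.5. The reaction contained [35S]PAPS (5 μM, 1.2 × 10^5 cpm) and ran 1 h at 37 °C. Product was recovered on DEAE and 35S counted as cpm. A no-substrate reaction served as background.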

[2] = tested on: acetaminophen overdosed mice; details: acetaminophen overdose model; cited from earlier work
human FXa = human FXa (Homo sapiens, UniProt P01008); experiment: Anti-FXa activity; type: biochemical; details: for fold increase of anti-FXa IC50 compared to HSoligo 9: ratio of IC50 values; for anti-FXa IC50: with antithrombin, 0–5000 ng/mL
Chain of human FXa (P01008 33-464): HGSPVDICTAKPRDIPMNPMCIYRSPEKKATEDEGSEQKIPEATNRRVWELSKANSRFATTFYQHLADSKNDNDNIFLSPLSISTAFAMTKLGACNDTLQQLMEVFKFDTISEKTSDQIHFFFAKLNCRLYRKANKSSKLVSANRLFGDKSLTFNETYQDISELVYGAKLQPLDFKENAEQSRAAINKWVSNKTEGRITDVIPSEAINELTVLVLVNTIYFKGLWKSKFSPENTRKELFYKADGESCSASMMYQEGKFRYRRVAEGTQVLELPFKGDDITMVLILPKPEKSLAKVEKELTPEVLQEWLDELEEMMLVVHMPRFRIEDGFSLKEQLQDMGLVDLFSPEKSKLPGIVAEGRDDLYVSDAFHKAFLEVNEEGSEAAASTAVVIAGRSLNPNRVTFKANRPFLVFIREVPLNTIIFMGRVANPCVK
Summary of the method: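 Human FXa at 50 U/mL in PBS. Test compound dissolved in PBS at 0–5000 ng/mL, preincubated with antithrombin (35 μg/mL) for 2 min at 37 °C. FXa added for 4 min at 37 °C, then diluted S-2765 (1 mg mL−1). A405 read continuously for 5 min. Maximum slope divided by control maximum slope gives % FXa activity.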

[3] = tested on: acetaminophen overdosed mice; experiment: Hepatoprotection in acetaminophen overdosed mice; type: in vivo, mouse
tau protein = tau protein (Homo sapiens, UniProt P10636); experiment: Binding of biotinylated oligosaccharides to Cy5-labeled tau; details: biotinylated oligosaccharide
Chain of tau protein (P10636 1-441 isoform P10636-8): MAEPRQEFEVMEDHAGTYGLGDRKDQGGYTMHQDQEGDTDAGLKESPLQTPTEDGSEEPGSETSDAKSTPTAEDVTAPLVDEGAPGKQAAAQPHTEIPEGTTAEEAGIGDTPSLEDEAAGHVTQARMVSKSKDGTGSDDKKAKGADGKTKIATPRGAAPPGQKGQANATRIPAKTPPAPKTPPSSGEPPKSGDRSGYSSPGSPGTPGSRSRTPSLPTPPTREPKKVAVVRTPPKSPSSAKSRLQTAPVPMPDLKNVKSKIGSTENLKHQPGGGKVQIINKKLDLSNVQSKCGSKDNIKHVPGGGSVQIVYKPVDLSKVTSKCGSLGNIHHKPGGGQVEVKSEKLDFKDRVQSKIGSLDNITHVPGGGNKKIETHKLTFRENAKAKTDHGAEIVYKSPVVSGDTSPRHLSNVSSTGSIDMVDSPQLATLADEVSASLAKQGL
Summary of the method: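 Biotinylated oligosaccharides (~10 nmol) were incubated overnight at 4 °C with Cy5-labeled tau (5 μg) in 20 mM HEPES, pH 7.2, 100 mM NaCl, 1% BSA. Complexes were captured on streptavidin agarose and washed 3× in HEPES/250 mM NaCl, then 2× in PBS. Tau was released with heparin lyases II (14 μg) and III (20 μg) over 4 h at RT. Released tau was resolved on 4–12% Bis-Tris gels, read by fluorescence scanning and quantified.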

HMGB1 = target: T2, HMGB1 (Mus musculus, UniProt P63158); experiment: Binding of biotinylated oligosaccharides to HMGB1; details: biotinylated oligosaccharide, mouse liver lysate; for fold increase in binding to HMGB-1 compared to negative control NS6S 8-mer: Western band intensity
T2 sequence (P63158 1-215): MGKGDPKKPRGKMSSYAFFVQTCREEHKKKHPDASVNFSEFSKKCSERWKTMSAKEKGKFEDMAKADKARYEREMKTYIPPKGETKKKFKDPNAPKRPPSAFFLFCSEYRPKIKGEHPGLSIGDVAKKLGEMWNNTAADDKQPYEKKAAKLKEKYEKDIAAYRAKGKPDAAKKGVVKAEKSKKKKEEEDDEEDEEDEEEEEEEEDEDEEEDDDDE
Summary of the method: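 Biotinylated oligosaccharides (~20 nmol) were mixed with fresh mouse liver lysate containing HMGB1 in 20 mM HEPES, pH 7.2, 100 mM NaCl, 1% BSA. Incubation was overnight at 4 °C. Complexes were captured on streptavidin agarose and washed 5× in 20 mM HEPES/250 mM NaCl, pH 7.2. They were eluted in LDS buffer and blotted with rabbit monoclonal anti-HMGB1 plus HRP secondary. Bands were quantified densitometrically.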

factor IIa (FIIa) = factor IIa (FIIa) (Homo sapiens, UniProt P01008); experiment: Anti-FIIa activity; type: biochemical
Chain of factor IIa (FIIa) (P01008 33-464): as the sequence (P01008 33-464) above

3-OST-4 [4] = target: T1, 3-OST-4; experiment: 3-OST-4 modification of oligosaccharide substrates, anion exchange HPLC analysis; type: biochemical; details: for sulfation by 3-OST-4 (in words): HPLC analysis of substrate with or without 3-OST-4 modification
Summary of the method: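 Recombinant human 3-OST-4 (E163–K456) was expressed in Sf9 insect cells and purified on heparin then Ni-Sepharose. Oligosaccharide substrates were incubated overnight at 37 °C with PAPS and 3-OST-4 (0.8 mg mL−1 stock) in 50 mM Tris, pH 7.2, with 2 mM CaCl2. For the 8-mer substrate C, 2 mM MnCl2 was also present. Conversion was followed by anion exchange HPLC.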

| Substance | reactivity toward 3-OST-4 modification (in words) (3-OST-4 [1]) | anti-FXa IC50 (human FXa) | anti-IIa IC50 (factor IIa (FIIa)) | other results |
| --- | --- | --- | --- | --- |
| GlcNAc-(GlcA-GlcNAc)5-GlcA-pNP [12-mer NAc] | not substrates |  |  |  |
| GlcNS6S-GlcA-(GlcNS6S-IdoA2S)4-GlcNS6S-GlcA-pNP [12-mer NS2S6S] | not substrates |  |  |  |
| GlcNS6S-GlcA-GlcNS3S6S-IdoA2S-GlcNS6S-IdoA2S-GlcNS6S-IdoA2S-GlcNS6S-IdoA2S-GlcNS6S-IdoA2S-GlcNS6S-IdoA2S-GlcNS6S-IdoA2S-GlcNS6S-GlcA-Biotin [18-mer AXa] |  |  |  | hepatoprotection effect [2]: does not display the hepatoprotection effect |
| GlcNS6S-GlcA-GlcNS6S-GlcA2S-GlcNS3S6S-GlcA2S-GlcNS3S6S-GlcA2S-pNP [HSoligo 7] |  | 0.0795 µg/mL | lacks anti-FIIa activity; also recorded: no inhibition | fold increase of anti-FXa IC50 compared to HSoligo 9 (human FXa): 3.5 fold; hepatoprotection: plasma level of alanine aminotransferase (ALT) [3]: did not find a decrease; binding to tau, fold higher than 8-mer NS6S (tau protein): 2 fold; binding to tau, fold higher than HSoligo 4 (tau protein): 4 fold; level of binding to tau relative to 18-mer AXa (in words) (tau protein): comparable to 18-mer AXa; extent of binding to HMGB1 relative to positive control 18-mer AXa (in words) (HMGB1): comparable to that of 18-mer AXa; fold increase in binding to HMGB-1 compared to negative control NS6S 8-mer (HMGB1): 15 fold |
| GlcNS-GlcA-GlcNS-GlcA2S-GlcNS-GlcA2S-pNP [6-mer substrate E] |  |  |  | sulfation by 3-OST-4 (in words) (3-OST-4 [4]): highly reactive |
| GlcNS-GlcA-GlcNS-GlcA2S-GlcNS-GlcA-pNP [6-mer substrate D] |  |  |  | sulfation by 3-OST-4 (in words) (3-OST-4 [4]): nearly quantitatively converted |
| GlcNS-GlcA-GlcNS-GlcA-GlcNS-IdoA2S-GlcNS-GlcA-pNP [8-mer substrate B] |  |  |  | sulfation by 3-OST-4 (in words) (3-OST-4 [4]): failed to sulfate |
| GlcNS-GlcA-GlcNS-IdoA2S-GlcNS-IdoA2S-GlcNS-GlcA-pNP [8-mer substrate C] |  |  |  | substrate converted to 3-O-sulfated product after 3-OST-4 modification (3-OST-4 [4]; HPLC, conversion to HSoligo 1): about 71% |

Continued, in another order:

| reactivity toward 3-OST-4 modification (in words) (3-OST-4 [1]) | anti-FXa IC50 (human FXa) | anti-IIa IC50 (factor IIa (FIIa)) | Substance | other results |
| --- | --- | --- | --- | --- |
| not substrates |  |  | GlcNS6S-(GlcA-GlcNS6S)5-GlcA-pNP [12-mer NS6S] |  |
|  | 0.1544 µg/mL | no inhibition | GlcNS6S-GlcA-GlcNS6S-GlcA2S-GlcNS3S6S-GlcA2S-pNP [HSoligo 5] |  |
|  | 0.3114 µg/mL | no inhibition | GlcNS6S-GlcA-GlcNS6S-GlcA2S-GlcNS3S6S-GlcA-pNP [HSoligo 4] | fold increase of anti-FXa IC50 compared to HSoligo 9 (human FXa): 6.9 fold; fold increase in binding to HMGB-1 compared to negative control NS6S 8-mer (HMGB1): 6 fold |
|  | 0.0225 µg/mL | no inhibition | GlcNS6S-GlcA-GlcNS6S-GlcA2S-GlcNS3S6S-IdoA2S-GlcNS-GlcA-pNP [HSoligo 9] |  |
| Lower reactivity |  |  | GlcNS-(GlcA-GlcNS)5-GlcA-pNP [12-mer NS] |  |
| preferably sulfates |  |  | GlcNS-GlcA-(GlcNS-IdoA2S)4-GlcNSGlcA-pNP [12-mer NS2S] |  |
|  | no inhibition | no inhibition | GlcNS-GlcA-GlcNS-GlcA2S-GlcNS3S-IdoA2S-GlcNS-GlcA-pNP [HSoligo 8] |  |
